{
  "source": "paper PMC9070660",
  "about": "(RSC Advances, 2019)",
  "key": {"SKOV3 cells": {"tested_on": "SKOV3 cells", "assay": "MTT cell viability assay, SKOV3", "type": "cell-based, human", "procedure,_shortened": "(§1)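 Culture: SKOV3 in RPMI-1640 with 10% FBS and penicillin-streptomycin at 37 °C, 5% CO2; OVCAR3 and IOSE80 in DMEM. Cells seeded at 1 × 10^4 per well, grown 24 h, then exposed to a range of test compound concentrations for 48 h. MTT (2 mg mL−1 stock) added, […]; formazan dissolved in DMSO; A490 read. IC50 calculated; SI = IC50 IOSE80/IC50 cancer line; three separate experiments.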"}, "OVCAR3 cells": {"tested_on": "OVCAR3 cells", "assay": "MTT cell viability assay, OVCAR3", "type": "cell-based, human", "procedure,_shortened": "as §1"}, "IOSE80 cells": {"tested_on": "IOSE80 cells", "assay": "MTT cell viability assay, normal ovarian epithelial cells IOSE80", "type": "cell-based", "conditions": "Homo sapiens, IOSE80, 48 h, read-out: IC50 (cell viability) IOSE80", "procedure,_shortened": "as §1"}},
  "data": [
    {"smiles": "CC(=O)O[C@H]1C(=O)[C@@]2(C)[C@H]([C@H](OC(=O)c3ccccc3)[C@]3(O)C[C@H](OC(=O)[C@H](O)[C@@H](NC(=O)c4ccccc4)c4ccccc4)C(C)=C1C3(C)C)[C@]1(OC(C)=O)CO[C@@H]1C[C@@H]2O", "note": "[Paclitaxel]", "values": [
      {"measurement": "IC50", "setting": "SKOV3 cells; Homo sapiens, SK-OV-3, 48 h, read-out: IC50 (cell viability) SKOV3", "value": "430 ± 30", "unit": "nM"},
      {"measurement": "SI (selectivity index) SKOV3", "setting": "SKOV3 cells; IC50 IOSE80 cell line/IC50 SKOV3", "value": 4.0},
      {"measurement": "IC50", "setting": "OVCAR3 cells; Homo sapiens, OVCAR-3, 48 h, read-out: IC50 (cell viability) OVCAR3", "value": "380 ± 40", "unit": "nM"},
      {"measurement": "SI (selectivity index) OVCAR3", "setting": "OVCAR3 cells; IC50 IOSE80 cell line/IC50 OVCAR3", "value": 4.5},
      {"measurement": "IC50", "setting": "IOSE80 cells", "value": "1700 ± 100", "unit": "nM"}
    ]}
  ]
}
